Experimental findings from ChEMBL document CHEMBL4196009, “Novel vitexin-inspired scaffold against leukemia” (Eur J Med Chem, 2018) are described below.

The source made the active and inactive calls. No cut-off for these calls is given here.

In experiment [1] the test system is KOPN-8. Description: Induction of apoptosis in human KOPN8 cells assessed as effect on Mcl-1 level at 30 uM after 24 hrs by Western blot analysis relative to control. The format is functional. Summed up: (§1)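 KOPN-8 cells were exposed to compound for 3 h and 24 h, with or without N-acetylcysteine added to a parallel set as antioxidant. Lysates were analysed by Western blot for cleaved PARP, Mcl-1, Ser-2-phosphorylated RNAPII CTD, cMyc, total Rb and pRb. Signals were compared against controls for dose-dependent change.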

The test system of experiment [2] is KOPN-8. Description: Cell cycle arrest in human KOPN8 cells assessed as accumulation at S phase at 10 uM after 24 hrs by propidium iodide staining-based flow cytometry (reference value: 66.56%). The format is functional. Summed up:
(§2)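 KOPN-8 cells treated 24 h alongside a DMSO vehicle and a staurosporine (2.0 µM) positive control. Apoptosis was scored by FITC Annexin V / propidium iodide flow cytometry with quadrant gating (early, late apoptotic). DNA content was measured by PI staining to give the percentage of cells in G0/G1, S and G2/M. Groups were compared by t-test; error bars are SD.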

Experiment [3] has as its target T1, Retinoblastoma-associated protein (Homo sapiens) (UniProt P06400).
T1 sequence (whole entry): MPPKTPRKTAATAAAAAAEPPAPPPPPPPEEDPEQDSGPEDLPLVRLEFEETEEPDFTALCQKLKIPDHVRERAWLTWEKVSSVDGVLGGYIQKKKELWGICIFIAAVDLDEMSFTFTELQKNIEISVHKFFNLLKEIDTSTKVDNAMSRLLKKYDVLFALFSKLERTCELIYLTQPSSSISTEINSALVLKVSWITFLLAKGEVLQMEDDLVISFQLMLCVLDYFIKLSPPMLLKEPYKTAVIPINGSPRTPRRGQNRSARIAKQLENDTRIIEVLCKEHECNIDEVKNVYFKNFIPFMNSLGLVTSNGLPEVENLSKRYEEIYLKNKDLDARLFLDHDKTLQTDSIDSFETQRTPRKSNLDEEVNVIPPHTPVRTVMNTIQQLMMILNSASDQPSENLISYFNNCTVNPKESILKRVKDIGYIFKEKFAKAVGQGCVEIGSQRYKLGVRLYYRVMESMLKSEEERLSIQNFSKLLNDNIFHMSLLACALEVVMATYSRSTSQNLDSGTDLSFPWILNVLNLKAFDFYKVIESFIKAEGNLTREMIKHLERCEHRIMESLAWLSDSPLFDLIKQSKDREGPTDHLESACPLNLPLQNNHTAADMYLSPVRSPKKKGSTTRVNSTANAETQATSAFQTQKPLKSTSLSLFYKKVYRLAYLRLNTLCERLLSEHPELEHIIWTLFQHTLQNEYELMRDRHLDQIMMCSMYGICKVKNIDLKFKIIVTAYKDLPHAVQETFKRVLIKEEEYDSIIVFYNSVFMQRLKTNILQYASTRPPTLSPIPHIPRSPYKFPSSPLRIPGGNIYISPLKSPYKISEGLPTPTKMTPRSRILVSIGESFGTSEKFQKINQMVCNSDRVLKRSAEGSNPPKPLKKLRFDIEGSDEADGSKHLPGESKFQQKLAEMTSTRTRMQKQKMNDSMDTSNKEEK
Briefly: Inhibition of Rb phosphorylation in human KOPN8 cells after 24 hrs by Western blot analysis. The format is cell-based. Summed up:
as §1

The subject of another experiment is MDA-MB-231. Description: Cell cycle arrest in human MDA-MB-231 cells assessed as accumulation at S phase at 20 uM after 24 hrs by propidium iodide staining-based flow cytometry (reference value: 20.15%). The format is functional.
For experiment [4], the system named is KOPN-8. Description: Induction of apoptosis in human KOPN8 cells assessed as downregulation of Mcl-1 level after 3 to 24 hrs by Western blot analysis. In kind it is functional, cell-based. Summed up: (§3)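 KOPN-8 cells were treated at 10–100 µM final, with or without N-acetylcysteine co-addition, for 3 h and 24 h. Lysates were analysed by Western blot for PARP cleavage, Mcl-1, phospho-Ser2 RNAPII CTD, c-Myc, total Rb and pRb. Levels are relative to the vehicle control.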

For experiment [5], the system named is KOPN-8. Briefly: Induction of apoptosis in human KOPN8 cells assessed as effect on Mcl-1 level at 30 uM pre-treated with NAC for 1 hr and measured after 24 hrs by Western blot analysis relative to control. In kind it is functional. Summed up: as §1
Experiment [6] deals with KOPN-8. Description: Effect on c-Myc expression in human KOPN8 cells at 100 uM after 3 hrs by Western blot analysis relative to control. The format is functional. Summed up: as §3
In experiment [7] the target is T1, Retinoblastoma-associated protein (Homo sapiens). Description: Inhibition of Rb phosphorylation in human KOPN8 cells assessed as ratio of phosphorylated Rb to total Rb levels at 30 uM after 3 hrs by Western blot analysis relative to control. In kind it is cell-based. Summed up:
(§4)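 KOPN-8 pre-B ALL cells were treated for 3 h and 24 h, with or without N-acetyl cysteine added to a parallel set of cells as an antioxidant/ROS quencher. Lysates were analysed by Western blot for phosphorylated Rb and total Rb. The same blots also probed PARP cleavage, Mcl-1, Ser-2-phosphorylated RNAPII CTD and cMyc.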

For experiment [8] the target is unchanged. Briefly: Inhibition of Rb phosphorylation in human KOPN8 cells assessed as ratio of phosphorylated Rb to total Rb levels at 100 uM after 24 hrs by Western blot analysis relative to control. The format is cell-based. The procedure, abridged: as §4
Experiment [9] has the same target. Description: Inhibition of Rb phosphorylation in human KOPN8 cells assessed as ratio of phosphorylated Rb to total Rb levels at 10 uM after 3 hrs by Western blot analysis relative to control. In kind it is cell-based. Summed up:
as §4

For experiment [10], the system named is SUP-B15. Description: Induction of apoptosis in human SUP-B15 cells assessed as viable cells at 10 uM after 24 hrs by Annexin V-FITC/propidium iodide staining-based flow cytometry (reference value: 82.8%). The format is functional. The settings on record: SUP-B15, 24 h, read-out: Activity.
The next experiment has as its system THLE-2. Description: Antiproliferative activity against human THLE2 cells after 72 hrs by CelTiter-Glo assay. The format is cell-based. The settings on record: THLE-2, 72 h.
Experiment [11] relates to KOPN-8. Description: Effect on c-Myc expression in human KOPN8 cells at 100 uM pre-treated with NAC for 1 hr and measured after 24 hrs by Western blot analysis relative to control. In kind it is functional.
In experiment [12] the target is T1, Retinoblastoma-associated protein (Homo sapiens). Description: Inhibition of Rb phosphorylation in human KOPN8 cells assessed as ratio of phosphorylated Rb to total Rb levels at 100 uM pre-treated with NAC for 1 hr and measured after 24 hrs by Western blot analysis relative to control. The format is cell-based. Summed up:
as §4

Experiment [13] deals with KOPN-8. Briefly: Induction of apoptosis in human KOPN8 cells assessed as upregulation of cleaved PARP level at 100 uM pre-treated with NAC for 1 hr and measured after 3 hrs by Western blot analysis. In kind it is functional, cell-based. The procedure, abridged:
as §1

Experiment [14] relates to KOPN-8. Description: Induction of apoptosis in human KOPN8 cells assessed as early apoptotic cells at 5 uM after 24 hrs by Annexin V-FITC/propidium iodide staining-based flow cytometry (reference value: 0.1%). The format is functional. Summed up: as §2
Experiment [15] concerns the target T1, Retinoblastoma-associated protein (Homo sapiens). Description: Inhibition of Rb phosphorylation in human KOPN8 cells assessed as ratio of phosphorylated Rb to total Rb levels at 0.5 uM after 24 hrs by Western blot analysis relative to control. In kind it is cell-based. Summed up: as §1
Experiment [16] relates to KOPN-8. Description: Induction of apoptosis in human KOPN8 cells assessed as effect on Mcl-1 level at 0.5 uM after 24 hrs by Western blot analysis relative to control. The format is functional.
Experiment [17] has as its system SUP-B15. Description: Induction of apoptosis in human SUP-B15 cells assessed as late apoptotic cells at 5 uM after 24 hrs by Annexin V-FITC/propidium iodide staining-based flow cytometry (reference value: 2.2%). The format is functional.

On to `COc1ccc(-c2c(I)c(=O)c3c(OC)cc(OC)cc3n2S(=O)(=O)c2ccc(OC)cc2)cc1`, for which the “fold change (FC)” value in the experiment on KOPN-8 [1] was 0.7; in the experiment with KOPN-8 [5], 0.7; in the experiment on KOPN-8 [6] it was 0.2; in experiment [7], 1; in experiment [8], 1; in experiment [9], 1. Moreover, the “fold change (FC)” value with KOPN-8 [11] came out at 0.1; in experiment [12] it was 1.2. Further, the Activity in the experiment on KOPN-8 [2] is 25.66%; with MDA-MB-231, 17.81%; in the experiment with KOPN-8 [4], “Dose-dependent effect”. Besides, the inhibition entry in experiment [3] was “Dose-dependent effect”. Also, the viability at 10 µM in the experiment with SUP-B15 [10] turned out to be 70.5%. In the experiment on THLE-2, this molecule gave an EC50 of 57 µM. In the experiment with KOPN-8 [13], the result was inactive.
With `CN(C)C(=O)c1cc2cnc(Nc3ccc(N4CCNCC4)cn3)nc2n1C1CCCC1` [RIBOCICLIB], the results for the Activity in the experiment with KOPN-8 [14] and with SUP-B15 [17] were 0.5% and 22.5%, respectively. The fold change (FC) in experiment [15] worked out at 0.9; in the experiment with KOPN-8 [16], 1.1.
